Publication PMC3906126 (Biochemistry, 2013)
No end group written: not given here.

Experiments:
WW1 domain of WWOX = target: T1, WW1 domain of WWOX (Homo sapiens, UniProt Q9NZC7); experiment: ITC binding of ErbB4 PPXY peptides to WW1 domain of WWOX
T1 sequence (Q9NZC7 16-50 limits assumed): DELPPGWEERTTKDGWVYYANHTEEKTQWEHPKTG
Summary of the method: (§1)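 His-tagged human WWOX constructs: WW1 (residues 16–50), WW1–WW2 tandem (16–91), and WW2 (57–91) carrying Y85W. Expressed in E. coli BL21*(DE3) and purified by Ni-NTA then SEC. 12-mer ErbB4 peptides (4 mM in syringe) injected 25× into 40–60 μM protein at 25 °C. Buffer: 50mM sodium phosphate, 100mM NaCl, 1mM EDTA, 5mM β-mercaptoethanol, pH 7.0. Buffer-titration heats subtracted. One-site fit with stoichiometry fixed at 1 gives Kd and ΔH. At least 3 repeats, SD.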

WW2W domain of WWOX = WW2W domain of WWOX (Homo sapiens, UniProt Q9NZC7, Y85W); experiment: ITC binding of ErbB4 PPXY peptides to WW2W; details: for ΔH: Table 3, pH 7.0, 25°C, mean ± SD, at least three measurements
Summary of the method: as §1

[1] = target: T2, WW1–WW2 tandem module of WWOX (Homo sapiens, UniProt Q9NZC7); experiment: ITC binding of ErbB4 PPXY peptides to WW1–WW2 tandem module of WWOX; details: Table 4, pH 7.0, 25°C, mean ± SD, at least three measurements
T2 sequence (Q9NZC7 16-91): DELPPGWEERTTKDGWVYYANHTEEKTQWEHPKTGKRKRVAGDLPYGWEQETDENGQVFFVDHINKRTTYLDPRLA
Summary of the method: as §1

WW2 domain of WWOX = experiment: ITC binding of WW1 domain of WWOX to WW2 domain and vice versa; set-up: species or system human

Sequence of WW2W domain of WWOX (Q9NZC7 57-91 Y85W limits assumed): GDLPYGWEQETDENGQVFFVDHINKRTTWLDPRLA

Row | Substance | affinity of binding to WW1 domain (in words) (WW1 domain of WWOX) | ΔH (WW2W domain of WWOX) | ΔH [1] | enthalpy released relative to the PY3_WT peptide (WW1 domain of WWOX; ΔH of mutant versus PY3_WT) | binding between the two WW domains (WW2 domain of WWOX) | affinity for WW2W domain relative to binding of WW1 domain (WW2W domain of WWOX; Tables 1 and 3 compared)
1 | H-GHSPPPAYTPMS-OH [ErbB4_PY2] | in the order of hundreds of micromolar | -8.08 ± 1.09 kcal/mol | -4.88 ± 0.28 kcal/mol | – | – | –
2 | H-FNIPPPIYTSRA-OH [ErbB4_PY1] | in the order of hundreds of micromolar | -4.74 ± 0.52 kcal/mol | -7.25 ± 0.88 kcal/mol | – | – | –
3 | H-TVLPPPPYRHRN-OH [ErbB4_PY3] | – | -4.15 ± 0.28 kcal/mol | -5.00 ± 0.30 kcal/mol | – | – | more than two-fold stronger

Second part, the substance after the results:

Row | affinity of binding to WW1 domain (in words) (WW1 domain of WWOX) | ΔH (WW2W domain of WWOX) | ΔH [1] | enthalpy released relative to the PY3_WT peptide (WW1 domain of WWOX; ΔH of mutant versus PY3_WT) | binding between the two WW domains (WW2 domain of WWOX) | affinity for WW2W domain relative to binding of WW1 domain (WW2W domain of WWOX; Tables 1 and 3 compared) | Substance
4 | – | – | – | more than −5 kcal/mol | – | – | H-TVLPPPPYRARN-OH [PY3_A+5]
5 | – | – | – | – | no observable binding | – | WW1: WW1 domain (residues 16–50) of human WWOX, recombinant with N-terminal His-tag ({His‑tag}-DELPPGWEERTTKDGWVYYANHTEEKTQWEHPKTG)
